Bioassay records from PubChem BioAssay.
PG9 Ab binder: PG9 antibody binding by small molecule; TR-FRET gp120-PG9 antibody binding; inhibition, % at 6.7 µM; 360,000 tested, 0.43% active; AID 624416; in the data active means inhibition above about 8.5%
NR2E3 ag-1: agonists of human nuclear receptor NR2E3; Q9Y5X4; GST-NR2E3/biotin-RetCOR TR-FRET, 1536-well; inhibition of corepressor binding, % at 4.78 µM; 320,000 tested, 0.12% active; AID 2300;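 active means percent inhibition above the cutoff of mean plus 3 SD of all tested compounds, set per screening campaign, cut at about 20% in these data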
Target sequence (Q9Y5X4 whole entry, looked up): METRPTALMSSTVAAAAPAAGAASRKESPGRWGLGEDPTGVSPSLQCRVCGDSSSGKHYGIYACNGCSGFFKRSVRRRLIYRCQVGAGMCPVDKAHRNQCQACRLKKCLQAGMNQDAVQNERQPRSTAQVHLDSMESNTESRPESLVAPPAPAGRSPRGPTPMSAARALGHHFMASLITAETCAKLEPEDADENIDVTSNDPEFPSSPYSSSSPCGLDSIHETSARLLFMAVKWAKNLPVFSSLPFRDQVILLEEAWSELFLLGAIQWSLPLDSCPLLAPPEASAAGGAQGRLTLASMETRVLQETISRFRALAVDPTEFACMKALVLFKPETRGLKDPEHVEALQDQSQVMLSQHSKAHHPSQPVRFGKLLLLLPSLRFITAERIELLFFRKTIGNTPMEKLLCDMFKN
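Material: NR2E3–RetCOR corepressor complex | Quantity: 1.35 nM GST-tagged NR2E3 final | Schedule: 5 h at 4 °C | Replication: Singlicate compound wells | Reagent: RetCOR corepressor, biotinylated, 7 nM | Controls: Biotin wells as high control, 0.6% DMSO wells as low control | Signal: TR-FRET, Eu(K)-anti-GST donor, streptavidin-D2 acceptor, ex 340, em 617/671 nm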
NR1D1 modulator: modulators of human Rev-erb alpha DNA binding. P20393. Rev-erbα–FITC-DNA binding, fluorescence polarization, 90 min. activity, % at 10 µM. 370,000 tested, 0.79% active. AID 1259318;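 active means activity above about 14%, limit read from the data; passing the limit was not always enough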
NR2E3 ag-2: human photoreceptor-specific nuclear receptor agonism; Q9Y5X4; CHO-S Gal4-NCOR/VP16-NR2E3 two-hybrid, luciferase; inhibition of corepressor binding, % at 3.98 µM; 360,000 tested, 0.35% active;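 active means inhibition above the mean of all tested compounds plus 3 SD, cut at about 70% in these data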;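 further: higher means lower luciferase signal from less NR2E3 corepressor binding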
NR2E3 ag conf: NR2E3 agonism confirmed in two-hybrid assay; shares compounds with NR2E3 ag-2; CHO-S mammalian two-hybrid NR2E3-NCOR, luciferase luminescence; inhibition, % at 3.98 µM; 2,300 tested, 51% active; AID 624378;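 active means average inhibition above a cutoff equal to the mean inhibition of all tested compounds plus one SD, cut at about 70% in these data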
VP16 counter: counter-screen for NR2E3 agonists: GAL4-VP16 reporter inhibitors | inhibition, % at 3.98 µM | CHO-S GAL4-VP16 luciferase reporter, luminescence | 2,300 tested, 29% active | shares compounds with NR2E3 ag-2 | AID 624379;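 active means mean inhibition above a cutoff equal to the average over all tested compounds plus one standard deviation, cut at about 70% in these data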;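 further: luciferase from a UAS reporter driven by GAL4-VP16 transactivation; higher means less reporter light so more repression of VP16 activity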
Hits are given with their value; - = inactive; . = no result shown. In the library only some 1.4% were active in any assay of this set; here they are far more common.

SMILES	PG9 Ab binder	NR2E3 ag-1	NR1D1 modulator	NR2E3 ag-2	NR2E3 ag conf	VP16 counter
COc1ccc(/C=C2\SC(=O)N(CCCC(=O)Nc3ccc(C(=O)O)cc3)C2=O)cc1	-	.	-	88	85	92
O=[N+]([O-])c1ccc(N2CCN(C(=S)Nc3ccc(F)cc3)CC2)cc1	-	-	-	-	.	.
CCc1ccc(NC(=O)C2CCN(S(=O)(=O)c3ccc4c(c3)NC(=O)C(C)S4)CC2)cc1 (stereo unspecified)	-	-	-	-	.	.
CCn1nc(C)cc1C(=O)NC1CCCc2c1cnn2-c1ccc(C)c(C)c1 (stereo unspecified)	-	-	-	-	-	-
Cc1nc(NCc2ccc3c(c2)OCO3)c2oc3ccccc3c2n1	-	-	-	-	-	-
Cc1cc2sc3ccc(C#CC4(O)CCCCC4)cc3c(=O)c2cc1C	-	-	-	-	86.4	-
CCOC(=O)C(=O)NNc1ccc(Cl)cc1	-	-	-	-	-	-
COC(=O)c1cc(-c2ccc3ccccc3c2)c(=O)n2c1CCC2	.	.	-	.	.	.
Cc1nn(-c2ccccc2Cl)c(Cl)c1/C=N/Nc1nc2ccccc2s1	-	-	-	-	77	-
CCCCN(C(C)=O)c1ccc2c(c1)C1CC2CCN1C(=O)OCc1ccccc1 (stereo unspecified)	-	.	-	-	91	-
CCOC(=O)Cc1c(C)nc2c(-c3cccc(Br)c3)c[nH]n2c1=O	-	-	-	-	-	-
COc1ccc(C)cc1NC(=O)c1nnn(Cc2cc(C)ccc2C)c1N	-	-	-	-	.	.
CC(COc1ccc(Br)cc1)CN1CCC(C(O)(c2ccccc2)c2ccccc2)CC1 (stereo unspecified)	.	.	-	.	.	.
Cc1[nH]nc(S(=O)CC(=O)O)c1[N+](=O)[O-] (stereo unspecified)	-	-	-	-	-	-
COC(=O)c1c(C)oc2ccc(N(C(=O)c3ccncc3)S(=O)(=O)c3ccc4ccccc4c3)cc12	-	-	-	89	97	87
Cc1ccc(-c2cc3nc(-c4ccco4)cc(N4CCN(Cc5ccoc5)CC4)n3n2)cc1	.	.	-	.	.	.
CCCOc1ccc(C2C(C(=O)c3ccco3)=C(O)C(=O)N2CCCn2ccnc2)cc1OC (stereo unspecified)	-	.	-	-	.	.
Cc1csc2ncnc(NC3CCN(Cc4ccccc4)CC3)c12	-	-	-	81	95	86
COc1ccccc1-c1nc2c3ccccc3nc(=S)n2[nH]1	-	-	-	-	.	.
Cn1c(=O)cc(OCCCC(=O)Nc2cc(Br)ccn2)c2ccccc21	.	.	-	.	.	.
COc1ccc(S[C@]2(C(=O)N(C)C)CC(=O)N(c3ccc(Cl)cc3)[C@@H]2c2ccc(OC)cc2)cc1	.	.	-	.	.	.
CSc1ccc(COC(=O)c2cc([N+](=O)[O-])ccc2N2CCOCC2)cc1	-	-	-	-	-	-
Cc1ccc(S(=O)(=O)N2[C@@H](c3ccccc3)C(C(=O)O)=CC[C@H]2c2ccc(Cl)c(Cl)c2)cc1	-	-	-	-	.	.
O=C(C1CCCN1S(=O)(=O)c1ccc(Br)s1)N1CCN(c2ccccc2)CC1 (stereo unspecified)	.	.	-	.	.	.
CC1CCN(c2ccc(C(=O)O)cc2NS(=O)(=O)c2cccc3cccnc23)CC1	.	.	-	.	.	.
SMILES	PG9 Ab binder	NR2E3 ag-1	NR1D1 modulator	NR2E3 ag-2	NR2E3 ag conf	VP16 counter
CSc1cccc(NS(=O)(=O)c2ccc(-c3coc(C)n3)cc2)c1	-	-	-	93	77	-
COc1ccc(/C=C2/SC(=S)N(CCCC(=O)Nc3cccc(O)c3)C2=O)cc1	-	-	-	-	-	-
CCOc1ccc(Nc2ccc([N+](=O)[O-])c3nonc23)cc1	-	-	-	-	.	.
CCN(c1ccccc1)S(=O)(=O)c1ccc(C(=O)NC2CCN(Cc3ccccc3)CC2)cc1	.	.	.	-	80	-
CC(=NNC(=S)SCc1ccccc1)c1ccccn1	-	.	-	-	-	-
CCNc1nc2c(c(=O)n(C)c(=O)n2C)n1Cc1ccc(Cl)cc1	-	-	-	-	78	-
O=C(COc1cccc2ccccc12)Nc1ccc(Cl)cc1C(=O)O	-	-	-	78	95	-
O=C(N[C@@H](CO)[C@H](O)c1ccc([N+](=O)[O-])cc1)C(Cl)Cl	.	.	-	.	.	.
Nc1nc2ccc(Cl)cc2cc1C(=O)NCCc1ccc(O)cc1	-	.	-	.	.	.
COc1ccc(CCNC(=O)c2cc3cc(Cl)ccc3nc2N)cc1OC	.	.	.	-	-	-
Nc1ccn(C2CCCO2)c(=O)n1 (stereo unspecified)	-	.	-	-	.	.
COc1cccc(-c2cc(-c3cccnc3)c(C#N)c(N)n2)c1	-	-	-	-	.	.
CCOc1ccc(NS(=O)(=O)c2ccc3c(c2)N(C(C)=O)CCS3)cc1	-	-	-	-	-	-
CCC[C@H]1[C@@H](NC(=O)c2cccc(C)c2)CC[C@@]23CCCN2C(=O)CCC[C@@H]13	.	.	-	.	.	.
CN=c1scc(-c2cccs2)n1/N=C/c1ccccc1O	-	-	-	95.4	90.0	82.3
Cc1ccc(S(=O)(=O)N2[C@@H](c3ccc(Cl)cc3)C(C(=O)O)=CC[C@H]2c2ccc(Cl)cc2)cc1	-	-	-	-	-	-
CC12CCC(=O)C=C1CCC1C2CCC2(C)C(c3csc(N)n3)CCC12 (stereo unspecified)	-	.	-	75	94	76
CC(C)(C)c1ccc(S(=O)(=O)N2CCCC2C(=O)N2CCc3ccccc3C2)cc1 (stereo unspecified)	.	.	-	.	.	.
CCCC[C@@H]1C=C(C(=O)O)[C@H](c2ccc(C)cc2)N1S(=O)(=O)c1ccc(C)cc1	-	.	-	-	.	.
Cc1sc(NC(=O)/C=C/c2ccc3c(c2)OCO3)nc1-c1ccccc1	-	-	-	-	85.0	-
CC(C)C1Nc2c(O)cc(Cl)c([N+](=O)[O-])c2C2C=CCC21 (stereo unspecified)	-	.	-	99	100	91
Cc1ccc(-n2c(Cc3cccs3)nnc2SCC(=O)Nc2ccccc2-c2ccccc2)cc1	.	.	-	.	.	.
CCCC[C@@H]1C=C(C(=O)O)[C@H](c2ccc(Cl)c(Cl)c2)N1S(=O)(=O)c1ccc(C)cc1	-	.	-	85	-	-
O=C(C1CC1)N1CCc2cc(S(=O)(=O)NCCC3=CCCCC3)ccc21	-	-	-	-	-	-
Cc1ccc(CNc2nc(NC(C)C)nc3ccsc23)c(C)c1	-	.	-	-	.	.
SMILES	PG9 Ab binder	NR2E3 ag-1	NR1D1 modulator	NR2E3 ag-2	NR2E3 ag conf	VP16 counter
O=C(NCc1ccccc1)O[C@H]1CC[C@@]23CCCN2C(=O)CCC[C@H]3C1	.	.	-	.	.	.
O=C(NCC1CCCO1)C1CC(c2ccc(Cl)c(Cl)c2)=NO1 (stereo unspecified)	-	-	-	-	-	-
O=C(CN1C(=O)c2ccccc2S1(=O)=O)c1ccc2c(c1)OCCCO2	-	-	-	97	94	89
Cc1ccc(-n2nc3c(=O)n(CC(=O)NC(C)CCc4ccccc4)nc(C)c3c2C)cc1 (stereo unspecified)	.	-	.	-	-	-
Cc1nnsc1C(=O)NC1CCCc2c1cnn2-c1ccc(F)cc1F (stereo unspecified)	-	-	-	96	71	-
S=C(NCc1ccccn1)Nc1cccc(Cl)c1	-	-	-	-	.	.
CSC(=S)N/N=C(\C)c1ccc(Br)cc1	-	-	-	82	-	-
Cc1ccc(NC(=S)NCCSc2ccc(Cl)cc2)cc1	-	-	-	-	.	.
